ChEMBL document CHEMBL4364274, “Synthesis and biological activity of glycyrrhetinic acid derivatives as antitumor agents” (Eur J Med Chem, 2019)

Columns and labels:
A549 = experiment: Antiproliferative activity against human A549 cells incubated for 72 hrs by MTT assay; format: functional, cell-based; details: A549, 72 h
Outline: (§1)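 Cells in exponential growth were plated at 3×10^3 cells/well and grown 24 h at 37 °C in 5% CO2. They were then exposed to a range of drug concentrations for 72 h. MTT (5 mg/mL solution) was added for 4 h, the medium was discarded, and formazan was dissolved in DMSO before reading A490. Drug-free wells served as blanks. % inhibition was calculated as 1 − (sample−blank)/(control−blank), and IC50 was taken as the concentration giving 50% inhibition.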

MCF7 = experiment: Antiproliferative activity against human MCF7 cells incubated for 72 hrs by MTT assay; format: functional, cell-based; details: MCF7, 72 h; outline: as §1
HepG2 = experiment: Antiproliferative activity against human HepG2 cells incubated for 72 hrs by MTT assay; format: functional, cell-based; details: HepG2, 72 h; outline: as §1
HeLa = experiment: Antiproliferative activity against human HeLa cells incubated for 72 hrs by MTT assay; format: functional, cell-based; outline: as §1
MDCK = experiment: Cytotoxicity against MDCK cells incubated for 72 hrs by MTT assay; format: cell-based; details: Canis lupus familiaris; outline: as §1

IC50 (A549) | IC50 (MCF7) | IC50 (HepG2) | IC50 (HeLa) | SMILES | IC50 (MDCK)
3.17 µM | 4.39 µM | 3.07 µM | 5 µM | C[C@H](N)C(=O)O[C@H]1CC[C@]2(C)[C@H]3C(=O)C=C4[C@@H]5C[C@@](C)(C(=O)OCc6ccccc6)CC[C@]5(C)CC[C@@]4(C)[C@]3(C)CC[C@H]2C1(C)C | 3.4 µM
3.43 µM | 4.69 µM | 5.15 µM | 2.94 µM | CC[C@H](C)[C@H](N)C(=O)N[C@H]1CC[C@]2(C)[C@H]3C(=O)C=C4[C@@H]5C[C@@](C)(C(=O)OCc6ccccc6)CC[C@]5(C)CC[C@@]4(C)[C@]3(C)CC[C@H]2C1(C)C | 4.13 µM
> 40 µM | > 40 µM | > 40 µM | > 40 µM | CC(C)(C)OC(=O)N1CCC[C@H]1C(=O)N[C@H]1CC[C@]2(C)[C@H]3C(=O)C=C4[C@@H]5C[C@@](C)(C(=O)OCc6ccccc6)CC[C@]5(C)CC[C@@]4(C)[C@]3(C)CC[C@H]2C1(C)C | > 40 µM
> 40 µM | > 40 µM | > 40 µM | > 40 µM | CC(C)(C)OC(=O)N[C@@H](Cc1ccccc1)C(=O)O[C@H]1CC[C@]2(C)[C@H]3C(=O)C=C4[C@@H]5C[C@@](C)(C(=O)OCc6ccccc6)CC[C@]5(C)CC[C@@]4(C)[C@]3(C)CC[C@H]2C1(C)C | > 40 µM
> 40 µM | > 40 µM | > 40 µM | > 40 µM | C[C@H](NC(=O)OC(C)(C)C)C(=O)O[C@H]1CC[C@]2(C)[C@H]3C(=O)C=C4[C@@H]5C[C@@](C)(C(=O)OCc6ccccc6)CC[C@]5(C)CC[C@@]4(C)[C@]3(C)CC[C@H]2C1(C)C | > 40 µM
3.01 µM | 3.28 µM | 5.05 µM | 2.24 µM | CC1(C)[C@@H](NC(=O)[C@@H](N)Cc2ccccc2)CC[C@]2(C)[C@H]3C(=O)C=C4[C@@H]5C[C@@](C)(C(=O)OCc6ccccc6)CC[C@]5(C)CC[C@@]4(C)[C@]3(C)CC[C@@H]12 | 5.02 µM
> 40 µM | > 40 µM | > 40 µM | > 40 µM | CC(C)(C)OC(=O)N1CCC[C@H]1C(=O)O[C@H]1CC[C@]2(C)[C@H]3C(=O)C=C4[C@@H]5C[C@@](C)(C(=O)OCc6ccccc6)CC[C@]5(C)CC[C@@]4(C)[C@]3(C)CC[C@H]2C1(C)C | > 40 µM
7.53 µM | 8.07 µM | 9.96 µM | 10.6 µM | CSCC[C@H](N)C(=O)O[C@H]1CC[C@]2(C)[C@H]3C(=O)C=C4[C@@H]5C[C@@](C)(C(=O)OCc6ccccc6)CC[C@]5(C)CC[C@@]4(C)[C@]3(C)CC[C@H]2C1(C)C | 39.2 µM
6.97 µM | 7 µM | 4.09 µM | 3.1 µM | CSCC[C@H](N)C(=O)N[C@H]1CC[C@]2(C)[C@H]3C(=O)C=C4[C@@H]5C[C@@](C)(C(=O)OCc6ccccc6)CC[C@]5(C)CC[C@@]4(C)[C@]3(C)CC[C@H]2C1(C)C | 6.25 µM
5 µM | 3.89 µM | 4.56 µM | 8 µM | CNCC(=O)O[C@H]1CC[C@]2(C)[C@H]3C(=O)C=C4[C@@H]5C[C@@](C)(C(=O)OCc6ccccc6)CC[C@]5(C)CC[C@@]4(C)[C@]3(C)CC[C@H]2C1(C)C | 5.76 µM
> 40 µM | > 40 µM | > 40 µM | > 40 µM | CC(C)(C)OC(=O)NCC(=O)O[C@H]1CC[C@]2(C)[C@H]3C(=O)C=C4[C@@H]5C[C@@](C)(C(=O)OCc6ccccc6)CC[C@]5(C)CC[C@@]4(C)[C@]3(C)CC[C@H]2C1(C)C | > 40 µM
> 40 µM | > 40 µM | > 40 µM | > 40 µM | CN(CC(=O)N[C@H]1CC[C@]2(C)[C@H]3C(=O)C=C4[C@@H]5C[C@@](C)(C(=O)OCc6ccccc6)CC[C@]5(C)CC[C@@]4(C)[C@]3(C)CC[C@H]2C1(C)C)C(=O)OC(C)(C)C | > 40 µM
> 40 µM | > 40 µM | > 40 µM | > 40 µM | CN(CC(=O)O[C@H]1CC[C@]2(C)[C@H]3C(=O)C=C4[C@@H]5C[C@@](C)(C(=O)OCc6ccccc6)CC[C@]5(C)CC[C@@]4(C)[C@]3(C)CC[C@H]2C1(C)C)C(=O)OC(C)(C)C | > 40 µM
4.73 µM | 5.22 µM | 6.39 µM | 9.05 µM | CC1(C)[C@@H](OC(=O)[C@@H]2CCCN2)CC[C@]2(C)[C@H]3C(=O)C=C4[C@@H]5C[C@@](C)(C(=O)OCc6ccccc6)CC[C@]5(C)CC[C@@]4(C)[C@]3(C)CC[C@@H]12 | 9.63 µM
3.35 µM | 3.41 µM | 3.79 µM | 3.2 µM | CNCC(=O)N[C@H]1CC[C@]2(C)[C@H]3C(=O)C=C4[C@@H]5C[C@@](C)(C(=O)OCc6ccccc6)CC[C@]5(C)CC[C@@]4(C)[C@]3(C)CC[C@H]2C1(C)C | 3.17 µM
> 40 µM | > 40 µM | > 40 µM | > 40 µM | C[C@H](NC(=O)OC(C)(C)C)C(=O)N[C@H]1CC[C@]2(C)[C@H]3C(=O)C=C4[C@@H]5C[C@@](C)(C(=O)OCc6ccccc6)CC[C@]5(C)CC[C@@]4(C)[C@]3(C)CC[C@H]2C1(C)C | > 40 µM
2.75 µM | 3.81 µM | 3.31 µM | 3.3 µM | CC1(C)[C@@H](OC(=O)CN)CC[C@]2(C)[C@H]3C(=O)C=C4[C@@H]5C[C@@](C)(C(=O)OCc6ccccc6)CC[C@]5(C)CC[C@@]4(C)[C@]3(C)CC[C@@H]12 | 4.43 µM
> 40 µM | > 40 µM | > 40 µM | > 40 µM | CC(C)(C)OC(=O)NCC(=O)N[C@H]1CC[C@]2(C)[C@H]3C(=O)C=C4[C@@H]5C[C@@](C)(C(=O)OCc6ccccc6)CC[C@]5(C)CC[C@@]4(C)[C@]3(C)CC[C@H]2C1(C)C | > 40 µM
> 40 µM | > 40 µM | > 40 µM | > 40 µM | CC(C)C[C@H](NC(=O)OC(C)(C)C)C(=O)N[C@H]1CC[C@]2(C)[C@H]3C(=O)C=C4[C@@H]5C[C@@](C)(C(=O)OCc6ccccc6)CC[C@]5(C)CC[C@@]4(C)[C@]3(C)CC[C@H]2C1(C)C | > 40 µM
> 40 µM | > 40 µM | > 40 µM | > 40 µM | CC[C@H](C)[C@H](NC(=O)OC(C)(C)C)C(=O)O[C@H]1CC[C@]2(C)[C@H]3C(=O)C=C4[C@@H]5C[C@@](C)(C(=O)OCc6ccccc6)CC[C@]5(C)CC[C@@]4(C)[C@]3(C)CC[C@H]2C1(C)C | > 40 µM
17 µM | 14.4 µM | > 40 µM | 18.8 µM | CC1(C)[C@@H](OC(=O)[C@@H](N)Cc2ccccc2)CC[C@]2(C)[C@H]3C(=O)C=C4[C@@H]5C[C@@](C)(C(=O)OCc6ccccc6)CC[C@]5(C)CC[C@@]4(C)[C@]3(C)CC[C@@H]12 | 14.4 µM
> 40 µM | > 40 µM | > 40 µM | > 40 µM | CC[C@H](C)[C@H](NC(=O)OC(C)(C)C)C(=O)N[C@H]1CC[C@]2(C)[C@H]3C(=O)C=C4[C@@H]5C[C@@](C)(C(=O)OCc6ccccc6)CC[C@]5(C)CC[C@@]4(C)[C@]3(C)CC[C@H]2C1(C)C | > 40 µM
2.44 µM | 2.85 µM | 3.47 µM | 3.01 µM | CC1(C)[C@@H](NC(=O)CN)CC[C@]2(C)[C@H]3C(=O)C=C4[C@@H]5C[C@@](C)(C(=O)OCc6ccccc6)CC[C@]5(C)CC[C@@]4(C)[C@]3(C)CC[C@@H]12 | 3.75 µM
22.9 µM | 11.9 µM | 14.9 µM | 43.1 µM | CC(C)C[C@H](N)C(=O)O[C@H]1CC[C@]2(C)[C@H]3C(=O)C=C4[C@@H]5C[C@@](C)(C(=O)OCc6ccccc6)CC[C@]5(C)CC[C@@]4(C)[C@]3(C)CC[C@H]2C1(C)C | 19.3 µM
> 40 µM | > 40 µM | > 40 µM | > 40 µM | CC1(C)[C@@H](O)CC[C@]2(C)[C@H]3C(=O)C=C4[C@@H]5C[C@@](C)(C(=O)O)CC[C@]5(C)CC[C@@]4(C)[C@]3(C)CC[C@@H]12 [ENOXOLONE] | > 40 µM
> 40 µM | > 40 µM | > 40 µM | > 40 µM | CC(C)(C)OC(=O)N[C@@H](Cc1ccccc1)C(=O)N[C@H]1CC[C@]2(C)[C@H]3C(=O)C=C4[C@@H]5C[C@@](C)(C(=O)OCc6ccccc6)CC[C@]5(C)CC[C@@]4(C)[C@]3(C)CC[C@H]2C1(C)C | > 40 µM
> 40 µM | > 40 µM | > 40 µM | > 40 µM | CSCC[C@H](NC(=O)OC(C)(C)C)C(=O)N[C@H]1CC[C@]2(C)[C@H]3C(=O)C=C4[C@@H]5C[C@@](C)(C(=O)OCc6ccccc6)CC[C@]5(C)CC[C@@]4(C)[C@]3(C)CC[C@H]2C1(C)C | > 40 µM
> 40 µM | > 40 µM | > 40 µM | > 40 µM | CSCC[C@H](NC(=O)OC(C)(C)C)C(=O)O[C@H]1CC[C@]2(C)[C@H]3C(=O)C=C4[C@@H]5C[C@@](C)(C(=O)OCc6ccccc6)CC[C@]5(C)CC[C@@]4(C)[C@]3(C)CC[C@H]2C1(C)C | > 40 µM
